In ChEMBL document CHEMBL5506039, “Discovery and Optimization of Tambjamines as a Novel Class of Antileishmanial Agents” (J Med Chem, 2024):

Tests used:
[1] = system: Leishmania mexicana; assay: Antileishmanial activity against Leishmania mexicana MNYC/BZ/62/M379 amastigotes expressing red-shifted firefly luciferase from integrated ribosomal (28S) RNA locus infected in mouse J774.A1 cells assessed as parasite survival at 0.1 uM measured after 96 hrs by luminescence based analysis relative to control; type: functional; settings: MNYC/BZ/62/M379, J774.A1
[2] = Cytotoxicity against mouse J774.A1 cells assessed as cell survival at 0.1 uM measured after 96 hrs by SYBR Green II dye based analysis relative to control; type: toxicity; settings: read-out: Survival
How it was run: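 Uninfected J774A.1 mouse macrophages were plated at 1 × 10⁴ cells/well in DMEM with 10% heat-inactivated FBS and left 3 h at 37 °C to reattach. Compounds were added from DMSO, and analogues were screened at 0.1 μM. After 96 h at 37 °C in 5% CO₂, medium was removed. SYBR Green II (1:1000 in 1% Triton/PBS) was added for 1 h in the dark at room temperature, and fluorescence was read at Ex 485/Em 535 as a DNA-content measure of viability.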

[3] = Metabolic stability in pre-warmed pooled human liver microsomes assessed as half life at 1 uM measured upto 60 mins by LC-MS analysis; type: ADME, Microsome
How it was run: (§1)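 Compound at 1 μM final with 0.5 mg/mL pooled human or mouse liver microsomes, 1.3 mM NADP and 3.3 mM MgCl₂ in 100 mM potassium phosphate, pH 7.4. Reaction started with 1 U/mL G6PD at 37 °C with shaking.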

[4] = Metabolic stability in pre-warmed pooled mouse liver microsomes assessed as half life at 1 uM measured upto 60 mins by LC-MS analysis; type: ADME, Microsome; how it was run: as §1
[5] = system: Leishmania mexicana; assay: Antileishmanial activity against Leishmania mexicana MNYC/BZ/62/M379 amastigotes expressing red-shifted firefly luciferase from integrated ribosomal (28S) RNA locus infected in mouse J774.A1 cells assessed as reduction in parasite survival measured after 96 hrs by luminescence based analysis; type: functional, organism-based; settings: MNYC/BZ/62/M379, J774.A1, 96 h
How it was run: (§2)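 J774A.1 macrophages infected with stationary-phase luciferase-expressing promastigotes at 10:1 parasites:macrophage, overnight at 37 °C, 5% CO₂. Non-internalized parasites washed off and 1 × 10⁴ cells/well replated in MEM/10% HI-FBS. Compounds in DMSO added as serial 3-fold dilutions (typically 10 μM–1 nM) for 96 h. Luciferase luminescence read; EC50 from log-transformed sigmoidal variable-slope fit. Mean ± SD of ≥2 independent experiments.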

[6] = Cytotoxicity against mouse J774.A1 cells assessed as reduction in cell survival measured after 96 hrs by SYBR Green II dye based analysis; type: toxicity
How it was run: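 Uninfected J774A.1 macrophages, 1 × 10⁴ cells/well in DMEM/10% HI-FBS, reattached 3 h, then exposed to compounds for 96 h. DNA content read after lysis with SYBR Green II (1:1000 in 1% Triton/PBS), 1 h dark at room temperature, fluorescence Ex 485/Em 535.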

[7] = Therapeutic index, ratio of EC50 for mouse J774.A1 cells to EC50 for antileishmanial activity against Leishmania mexicana MNYC/BZ/62/M379 amastigotes expressing red-shifted firefly luciferase from integrated ribosomal (28S) RNA locus infected in mouse J774.A1 cells; type: toxicity, cell-based; settings: read-out: TI
[8] = system: Leishmania donovani; assay: Antileishmanial activity against Leishmania donovani amastigotes expressing red-shifted firefly luciferase from integrated ribosomal (28S) RNA locus infected in mouse J774.A1 cells assessed as reduction in parasite growth measured after 96 hrs by luminescence based analysis; type: functional, organism-based; settings: J774.A1, 96 h; how it was run: as §2
[9] = system: HepG2; assay: Cytotoxicity against human HepG2 cells assessed as inhibition of cell growth incubated for 48 hrs by MTT assay; type: toxicity, cell-based
How it was run: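 HepG2 cells, 2.5 × 10⁴/well in supplemented complete MEM, settled overnight at 37 °C, 5% CO₂. Compounds given as 11 duplicate 1.6-fold dilutions, 10 to 0.15 μg/mL, for 48 h. MTT added for 1 h in the dark at room temperature, formazan dissolved in acidified isopropanol, absorbance read. Triplicate runs; IC50 by sigmoidal variable-slope regression.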

[10] = Therapeutic index, ratio of IC50 for human HepG2 cells to EC50 for antileishmanial activity against Leishmania donovani amastigotes expressing red-shifted firefly luciferase from integrated ribosomal (28S) RNA locus infected in mouse J774.A1 cells; type: toxicity, cell-based; settings: read-out: TI
How it was run: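 TI computed as HepG2 IC50 divided by L. donovani EC50. HepG2: MTT assay with 48 h exposure to 10–0.15 μg/mL (1.6-fold dilutions), triplicates, sigmoidal variable-slope fit. Amastigotes: J774A.1 macrophages infected with RS-luciferase promastigotes at 10:1, washed after 24 h, then 96 h compound exposure (3-fold dilutions, 10 μM–1 nM) in MEM/10% HI-FBS at 37 °C, 5% CO₂; luciferase readout.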

Row | SMILES | survival at 0.1 µM [1] | viability at 96 h, 0.1 µM [2] | half-life at 1 µM [3] | half-life at 1 µM [4] | EC50 [5] | EC50 at 96 h [6] | selectivity ratio [7] | EC50 [8] | IC50 [9] | selectivity ratio [10]
1 | COc1ccc(Oc2ccc(N/C=C3\N=C(c4ccc[nH]4)C4=C3CCCC4)cc2)cc1.Cl | 89.8% | 62.5% | > 60 min | > 60 min |  |  |  |  |  | 
2 | CCc1c(C)[nH]c(C2=N/C(=C\NC34CC5CC(CC(C5)C3)C4)C(C)=C2C)c1C.Cl | 10.7% | 63.5% | > 60 min | 29 min | 0.054 µM | 0.675 µM | 12 | 0.0812 µM | 21.3 µM | 263
3 | Cc1ccc(Oc2ccc(N/C=C3\N=C(c4ccc[nH]4)C4=C3CCCC4)cc2)cc1.Cl | 102% | 58.2% | > 60 min | > 60 min |  |  |  |  |  | 
4 | C(/NC1CCCCCC1)=C1/N=C(c2ccc[nH]2)C2=C1CCCC2.Cl | 24.7% | 80% | > 60 min |  | 0.074 µM | 0.252 µM | 3.4 | 0.101 µM | 6.2 µM | 61
5 | COC1=CC(c2ccc(-c3ccc(OC)cc3)[nH]2)=N/C1=C\NC1CCCCCC1.Cl | -0.02% | 77.3% | > 60 min | > 60 min | 0.0188 µM | 0.45 µM | 24 |  |  | 
6 | COC1=CC(c2ccc[nH]2)=N/C1=C\NCC1CCCCCC1.Cl | 5.3% | 72.2% | 18.6 min |  | 0.0485 µM | > 1 µM | > 21 | 0.088 µM | 6.06 µM | 69
7 | Cl.FC(F)(F)Oc1ccc(OC2=CC(c3ccc[nH]3)=N/C2=C\NC23CC4CC(CC(C4)C2)C3)cc1 | 35.7% | 80.7% | > 60 min | > 60 min | 0.041 µM | 0.353 µM | 8.6 |  |  | 
8 | COC1=CC(c2ccc[nH]2)=N/C1=C\N[C@H]1CC[C@H](NC(=O)OC(C)(C)C)CC1 | 28.3% | 51.1% | 8.45 min | 9.71 min | 0.0877 µM | 2.99 µM | 34 |  |  | 
9 | COC1=CC(c2ccc[nH]2)=N/C1=C\Nc1ccc(Oc2ccc(C)cc2)cc1 | 26% | 69.8% | > 60 min | 46.9 min | 0.093 µM | 2.74 µM | 29 | 0.285 µM | 1.73 µM | 6
10 | CC1=C/C(=C\NC23CC4CC(CC(C4)C2)C3)N=C1c1ccc[nH]1.Cl | 15.4% | 86.9% | > 60 min |  | 0.048 µM | 1.13 µM | 24 | 0.1 µM |  | 300
11 | COC1=CC(c2ccc[nH]2)=N/C1=C\Nc1ccc(C)cc1.Cl | 5.49% | 50.8% | 30 min | 28.9 min | 0.041 µM | 0.171 µM | 4.2 |  |  | 
12 | Cl.Fc1cc(F)cc(OC2=CC(c3ccc[nH]3)=N/C2=C\NC23CC4CC(CC(C4)C2)C3)c1 | 27.3% | 59.3% | > 60 min | > 60 min | 0.079 µM | 0.68 µM | 8.6 | 0.184 µM | 59.4 µM | 323
13 | COC1=CC(c2ccc(Cc3ccc(OC)cc3)[nH]2)=N/C1=C\NC12CC3CC(CC(C3)C1)C2.Cl | -0.05% | 59.6% | > 60 min | > 60 min | 0.0113 µM | > 1 µM | > 88 |  |  | 
14 | COC1=CC(c2ccc[nH]2)=N/C1=C\N[C@H]1CC[C@H](C(F)(F)F)CC1.Cl | 9.48% | 74.4% | 13 min |  | 0.0467 µM | 1.1 µM | 24 | 0.198 µM | 5.12 µM | 26
15 | Cl.FC(F)(F)Oc1ccc(C2=CC(c3ccc[nH]3)=N/C2=C\NC23CC4CC(CC(C4)C2)C3)cc1 | 39% | 70.6% | > 60 min | > 60 min | 0.0905 µM | 0.908 µM | 10 | 0.398 µM | 85.5 µM | 215
16 | COC1=CC(c2ccc[nH]2)=N/C1=C\Nc1ccccc1 | 14.3% | 72.8% |  |  | 0.073 µM | 1.04 µM | 14 | 0.226 µM |  | 
17 | COC1=CC(c2ccc[nH]2)=N/C1=C\Nc1ccc2c(c1)OCCO2.Cl | 9.03% | 77.3% | > 60 min | 15.8 min | 0.032 µM | > 1 µM | > 31 |  |  | 
18 | CCCCCCN/C=C1\N=C(c2ccc[nH]2)C=C1OC.Cl | 11.1% | 127% | 17.1 min |  | 0.0525 µM | > 1 µM | > 19 | 0.118 µM | 26.7 µM | 226
19 | COC1=CC(c2ccc[nH]2)=N/C1=C\Nc1ccc(Oc2ccc(OC)cc2)cc1 | 8.65% | 50.2% | > 60 min | 30.1 min | 0.066 µM | > 1 µM | > 15 |  |  | 
20 | COC1=CC(c2ccc[nH]2)=N/C1=C\Nc1cccc(OC(F)(F)F)c1.Cl | 11.4% | 83.7% | > 60 min | 15.8 min | 0.054 µM | 0.76 µM | 14 |  |  | 
21 | CCc1c[nH]c(C2=N/C(=C\NC3CCCCCC3)C(C)=C2C)c1.Cl | 23.8% | 63.3% | > 60 min | 11 min | 0.117 µM | 1.33 µM | 11 |  |  | 
22 | COC1=CC(c2ccc[nH]2)=N/C1=C\N[C@H]1CC[C@H](C)CC1.Cl | 12.4% | 66.6% | 17.3 min |  | 0.04 µM | 0.696 µM | 17 | 0.122 µM | 3.43 µM | 28
23 | CCC1=C/C(=C\NC23CC4CC(CC(C4)C2)C3)N=C1c1ccc[nH]1 | 11.3% | 50% |  |  | 0.0375 µM | 0.884 µM | 24 | 0.0905 µM |  | 168
24 | C(/NCC1CCCCCC1)=C1/N=C(c2ccc[nH]2)C2=C1CCCC2.Cl | 16.1% | 75% | > 60 min | > 60 min |  |  |  |  |  | 
25 | COC1=CC(c2ccc(Cc3ccc(OC)cc3)[nH]2)=N/C1=C\NC1CCCCC1.Cl | 0.01% | 84.6% | 19.7 min |  | 0.0226 µM | 0.946 µM | 42 |  |  | 
